Active and inactive are the calls of the source. The calls are words filed in the database; no cut-off is given here.
Key:
Trypanosoma brucei [1] = assay: Inhibition of recombinant Trypanosoma brucei N-terminal His6-tagged AdoMetDC/prozyme hetrodimer expressed in Escherichia coli BL21/DE3 cells at 180 uM at pH 7.2 by RapidFire-MS-based enzyme activity assay
In short: (§1)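 Steady-state decarboxylation of S-adenosyl-L-methionine by purified TbAdoMetDC/prozyme at pH 7.2; decarboxylated AdoMet product read by RapidFire–MS. Inhibitor added from DMSO to 2% final DMSO. Percent inhibition reported at the top tested concentration when mean inhibition stayed below 50%; triplicate.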

[2] = molecular target: T1, S-adenosylmethionine decarboxylase proenzyme (Homo sapiens, UniProt P17707); assay: Inhibition of recombinant human N-terminal His6-tagged AdoMetDC expressed in Escherichia coli BL21/DE3 cells at pH 7.2 by RapidFire-MS-based enzyme activity assay
T1 sequence (P17707 whole entry): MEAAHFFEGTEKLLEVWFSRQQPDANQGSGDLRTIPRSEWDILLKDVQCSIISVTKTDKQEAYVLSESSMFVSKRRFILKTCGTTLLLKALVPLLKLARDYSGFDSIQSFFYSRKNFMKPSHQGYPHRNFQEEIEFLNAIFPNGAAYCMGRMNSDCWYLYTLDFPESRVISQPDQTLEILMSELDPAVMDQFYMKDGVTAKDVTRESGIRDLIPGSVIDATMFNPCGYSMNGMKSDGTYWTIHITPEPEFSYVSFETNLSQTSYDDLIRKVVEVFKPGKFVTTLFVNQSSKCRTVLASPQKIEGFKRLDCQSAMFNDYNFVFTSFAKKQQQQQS

[3] = molecular target: T2, S-adenosylmethionine decarboxylase proenzyme (Trypanosoma brucei brucei) (UniProt P50244); assay: Inhibition of AdoMetDC in bloodstream form Trypanosoma brucei brucei Lister 427 assessed as increase in prozyme level at 1.5 times EC50 after 24 hrs by Western blot method
T2 sequence (whole entry): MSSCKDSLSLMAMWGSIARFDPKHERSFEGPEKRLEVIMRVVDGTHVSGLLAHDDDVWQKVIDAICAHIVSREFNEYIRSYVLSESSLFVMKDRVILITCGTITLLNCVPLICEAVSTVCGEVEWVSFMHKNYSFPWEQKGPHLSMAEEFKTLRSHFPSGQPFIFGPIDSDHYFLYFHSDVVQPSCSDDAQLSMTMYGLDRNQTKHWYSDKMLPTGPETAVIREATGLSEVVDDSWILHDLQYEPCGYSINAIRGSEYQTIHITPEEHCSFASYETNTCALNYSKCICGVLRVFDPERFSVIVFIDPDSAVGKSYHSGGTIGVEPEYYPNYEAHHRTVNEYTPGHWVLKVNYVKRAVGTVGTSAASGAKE

[4] = Inhibition of recombinant Trypanosoma brucei N-terminal His6-tagged AdoMetDC/prozyme hetrodimer expressed in Escherichia coli BL21/DE3 cells at pH 7.2 by RapidFire-MS-based enzyme activity assay
Trypanosoma brucei [5] = assay: Inhibition of recombinant Trypanosoma brucei N-terminal His6-tagged AdoMetDC/prozyme hetrodimer expressed in Escherichia coli BL21/DE3 cells at 21 uM at pH 7.2 by RapidFire-MS-based enzyme activity assay; in short: as §1
[6] = tested on: Trypanosoma brucei brucei; assay: Antitrypanosomal activity against blood stream form Trypanosoma brucei brucei Lister 427 at 25 uM after 48 hrs by CellTiter-Glo assay; type: functional
In short: (§2)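 Bloodstream-form parasites grown in HMI-19 with fetal bovine serum, exposed 48 h to a 3-fold serial dilution (0.0038–25 μM or 0.015–100 μM final; 0.1% DMSO vehicle). Cell density read by ATP bioluminescence (CellTiter-Glo). Triplicate; EC50 from normalized response vs log concentration fit, bottom fixed at 0, Hill slope fixed at –8 when curve steepness gave ambiguous fit. Percent inhibition given at top concentration when <50%.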

[7] = molecular target: T3, S-adenosylmethionine decarboxylase proenzyme (Homo sapiens) (UniProt P17707); assay: Inhibition of recombinant human N-terminal His6-tagged AdoMetDC expressed in Escherichia coli BL21/DE3 cells at 180 uM at pH 7.2 by RapidFire-MS-based enzyme activity assay
T3 sequence (whole entry): T1 sequence (P17707 whole entry)

[8] = tested on: Trypanosoma brucei brucei; assay: Antitrypanosomal activity against bloodstream form Trypanosoma brucei brucei Lister 427 after 48 hrs by CellTiter-Glo assay; type: functional; details: Lister 427, 48 h; in short: as §2
[9] = Selectivity ratio of IC50 for recombinant human N-terminal His6-tagged AdoMetDC expressed in Escherichia coli BL21/DE3 cells to IC50 for recombinant Trypanosoma brucei N-terminal His6-tagged AdoMetDC/prozyme hetrodimer expressed in Escherichia coli BL21/DE3 cells
In short: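 Both enzymes assayed at pH 7.2 by RapidFire–MS, monitoring decarboxylated AdoMet. Inhibitor run as a 3-fold dilution series from 0.01 to 180 μM final, with 2% DMSO final. Data normalized to 0.5 μM Genz-644131 as full inhibition. IC50 fitted with bottom fixed at 0 and Hill slope fixed at −1, triplicate. Ratio is human IC50 over parasite IC50.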

Trypanosoma brucei [10] = assay: (§3) Reversible inhibition of recombinant Trypanosoma brucei N-terminal His6-tagged AdoMetDC/prozyme hetrodimer expressed in Escherichia coli BL21/DE3 cells using S-adenosyl-L-methionine as substrate preincubated for 30 mins followed by 100 fold dilution and substrate addition measured every 5 mins by RapidFire-mass spectrometry
[11] = Inhibition of recombinant Trypanosoma brucei N-terminal His6-tagged AdoMetDC/prozyme hetrodimer expressed in Escherichia coli BL21/DE3 cells at pH 7.7 by RapidFire-MS-based enzyme activity assay
[12] = as §3, with “Competitive” for “Reversible”, “by” for “by 100 fold dilution and”, “double-reciprocal Lineweaver-Burk plot analysis” for “RapidFire-mass spectrometry”
human MDR1 (P-gp) = assay: Apparent permeability from basolateral side to apical side in MDCK2 harboring human MDR1 cells in absence of Pgp inhibitor GF120918 at 10 to 20 uM after 60 mins by LC-MS/MS method; type: ADME, cell-based, Canis lupus familiaris, MDCK-II; details: dog, MDCK-MDR1
In short: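 MDCKII-hMDR1 monolayer permeability measured with or without Pgp inhibitor GF120918.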

Liver [13] = assay: Metabolic stability in CD-1 mouse pooled liver microsomes at 1 uM in presence of NADPH measured up to 30 mins by LC-MS/MS method; type: ADME, microsome; details: 0.5 h
Liver [14] = assay: Metabolic stability in mixed gender human pooled liver microsomes at 1 uM in presence of NADPH measured up to 30 mins by LC-MS/MS method; type: ADME, microsome; details: 0.5 h
Trypanosoma brucei [15] = assay: Ratio of IC50 for recombinant Trypanosoma brucei N-terminal His6-tagged AdoMetDC/prozyme hetrodimer expressed in Escherichia coli BL21/DE3 cells at pH 7.7 to IC50 for recombinant Trypanosoma brucei N-terminal His6-tagged AdoMetDC/prozyme hetrodimer expressed in Escherichia coli BL21/DE3 cells at pH 6.8
[16] = Inhibition of recombinant Trypanosoma brucei N-terminal His6-tagged AdoMetDC/prozyme hetrodimer expressed in Escherichia coli BL21/DE3 cells at pH 6.8 by RapidFire-MS-based enzyme activity assay
[17] = tested on: Trypanosoma brucei brucei; assay: Antitrypanosomal activity against blood stream form Trypanosoma brucei brucei Lister 427 at 100 uM after 48 hrs by CellTiter-Glo assay; type: functional; in short: as §2
[18] = molecular target: T3, S-adenosylmethionine decarboxylase proenzyme (Homo sapiens); assay: Inhibition of recombinant human N-terminal His6-tagged AdoMetDC expressed in Escherichia coli BL21/DE3 cells at 63 uM at pH 7.2 by RapidFire-MS-based enzyme activity assay
Trypanosoma brucei [19] = assay: Inhibition of recombinant Trypanosoma brucei N-terminal His6-tagged AdoMetDC/prozyme hetrodimer expressed in Escherichia coli BL21/DE3 cells at 63 uM at pH 7.2 by RapidFire-MS-based enzyme activity assay; in short: as §1

SMILES	IC50 [2] [µM]	IC50 [4] [µM]	also measured
Cc1cc(Nc2cc(Cl)cc(-c3ccc(N(C)C)cc3)c2)nc(N)n1	> 180		inhibition (Trypanosoma brucei [1]): 34%
Cc1cc(Nc2cc(Cl)cc(Cl)c2)ncn1	> 180	> 180	inhibition [3]: inactive
Nc1cnccc1Nc1cc(Cl)cc(Cl)c1	> 180		inhibition (Trypanosoma brucei [1]): 21%
Cc1cc(Nc2cc(Cl)cc(-c3cncs3)c2)nc(N)n1	> 21		inhibition (Trypanosoma brucei [5]): 42%
Nc1nc(Cl)cc(Nc2cc(Cl)cc(Cl)c2)n1	> 180	> 180	inhibition [3]: inactive
CC(=O)c1ccc(-c2cc(Cl)cc(Nc3cc(C)nc(N)n3)c2)cc1	> 21		inhibition (Trypanosoma brucei [5]): 28%
Cc1cc(Nc2ccc(Br)cc2F)nc(N)n1	> 180	> 180	Activity [6]: 25%
C=CCOc1cc(Br)cc(Nc2cc(C)nc(N)n2)c1		4.5	inhibition [7]: 28%; IC50 [8]: 4.4 µM
Cc1cc(Nc2cc(Cl)c(F)c(Cl)c2)nc(N)n1		1.5	Ratio IC50 [9]: > 100
Cc1cc(Nc2cccc(Br)c2)nc(N)n1	> 180		inhibition (Trypanosoma brucei [1]): 41%
Cc1cc(Nc2cc(Cl)cc(Cl)c2)nc(N)n1		3.7	inhibition (Trypanosoma brucei [10]): Active; inhibition [7]: 27%; inhibition [3]: Active; IC50 [11]: 30 µM; Ki [12]: 2.6 µM; Papp B→A at 1 h, up to 20 µM (human MDR1 (P-gp)): 13.5 ×10⁻⁶ cm/s; Stability (Liver [13]): Unstable; Stability (Liver [14]): Unstable; Ratio IC50 (Trypanosoma brucei [15]): 60; IC50 [16]: 0.5 µM
Cc1cc(Nc2cc(Cl)cc(-c3ccoc3)c2)nc(N)n1		7.4	inhibition [7]: 30%; IC50 [8]: 7.1 µM
Cc1cc(Nc2cc(C(F)(F)F)ccc2Cl)nc(N)n1	> 180	199	Activity [6]: 28%
COC(=O)c1cc(Nc2cc(C)nc(N)n2)cc(C(=O)OC)c1	> 180		inhibition (Trypanosoma brucei [1]): 40%
Cc1cc(Nc2cccc(Cl)c2Cl)nc(N)n1	> 180	137	Activity [6]: 27%
Cc1cc(N)cc(Nc2cc(Cl)cc(Cl)c2)n1	> 180		inhibition (Trypanosoma brucei [1]): 24%
Cc1cc(Nc2cc(Cl)cc(Cl)c2O)nc(N)n1	> 180	37	Activity [17]: 26%
Cc1cc(Nc2cc(Cl)cc(-c3ccsc3)c2)nc(N)n1		26	inhibition [7]: 30%
Cc1cc(Nc2cccc(Cl)c2C)nc(N)n1	> 180	> 180	Activity [6]: 29%
Cc1cc(Nc2cc(Cl)cc(C(F)(F)F)c2)nc(N)n1		3.9	inhibition [7]: 39%
Cc1cc(Nc2ccc(F)c(F)c2)nc(N)n1	> 180		inhibition (Trypanosoma brucei [1]): 33%; Activity [6]: 25%

SMILES	IC50 [2] [µM]	IC50 [4] [µM]	also measured
CCOc1cc(Br)cc(Nc2cc(C)nc(N)n2)c1		6	inhibition [7]: 36%
Cc1cc(Nc2cc(Cl)cc(-c3ccccc3)c2)nc(N)n1		3.3	inhibition [18]: 30%
Nc1nc(Nc2cc(Cl)cc(Cl)c2)cc(-c2ccccc2)n1	> 21		inhibition (Trypanosoma brucei [5]): 24%
Cc1nc(N)cc(Nc2cc(Cl)cc(Br)c2)n1	> 180		inhibition (Trypanosoma brucei [1]): 24%
Cc1cc(Nc2cc(Cl)c(O)c(Cl)c2)nc(N)n1	> 180		inhibition (Trypanosoma brucei [1]): 33%
Nc1cc(Nc2cc(Cl)cc(Cl)c2)nc(N)n1	> 180	48	IC50 [16]: 5.8 µM
Cc1cc(Nc2cccc(S(F)(F)(F)(F)F)c2)nc(N)n1	> 180		inhibition (Trypanosoma brucei [1]): 23%
Cc1cc(Nc2cc(Cl)ccc2Cl)nc(N)n1	> 180	115	Activity [6]: 23%
Cc1cc(Nc2cc(Cl)ccc2C)nc(N)n1	> 180	> 180	Activity [6]: 28%
Cc1cc(Nc2ccc(Cl)cc2)nc(N)n1	> 180	> 180	Activity [6]: 28%
Nc1nccc(Nc2cc(Cl)cc(Cl)c2)n1	> 180	13	inhibition [3]: Active
Cc1cc(Nc2cc(Cl)c(Oc3ccccc3)c(Cl)c2)nc(N)n1	> 180		inhibition (Trypanosoma brucei [1]): 38%
Cc1cc(NCCc2cc(Cl)cc(Cl)c2)nc(N)n1		28	inhibition [7]: 29%
CSc1cccc(Nc2cc(C)nc(N)n2)c1		149	inhibition [7]: 23%
Cc1cc(Nc2ccc(Cl)cc2Cl)nc(N)n1	> 180	> 180	Activity [6]: 28%
Cc1cc(Nc2cc(Cl)cc(-c3ccc(F)c(Cl)c3)c2)nc(N)n1	> 180	157	IC50 [8]: 3.2 µM
Cc1cc(Nc2cc(Br)cc(Br)c2)nc(N)n1		1.9	Ratio IC50 [9]: > 100; inhibition [7]: 31%
Cc1cc(Nc2cccc(Cl)c2)nc(N)n1	> 180		inhibition (Trypanosoma brucei [1]): 35%
Cc1cc(Nc2cc(S(C)(=O)=O)cc(S(C)(=O)=O)c2)nc(N)n1		1.5	inhibition [7]: 39%
Cc1cc(Nc2cc(Br)cc(OCC(F)(F)F)c2)nc(N)n1	44	1.6	Ratio IC50 [9]: 27
Cc1cc(Nc2cc(Cl)cc(-c3cc4ccccc4o3)c2)nc(N)n1	> 63		inhibition (Trypanosoma brucei [19]): 23%

— ChEMBL document CHEMBL4033778, “Species-Selective Pyrimidineamine Inhibitors of Trypanosoma brucei S-Adenosylmethionine Decarboxylase” (J Med Chem, 2018)
